Experiment [1] concerns the target T1, Neuronal acetylcholine receptor; alpha4/beta2 (Rattus norvegicus) (UniProt P09483+P12390). Kind of experiment: Noncompetitive inhibition of nicotine-induced rat alpha4beta2 nAChR transfected in HEK293 cells assessed as stimulation of membrane potential after 10 mins by fluorescence assay. The experiment is classed as cell-based. Summed up: (§1)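 Transfected HEK cells were seeded at 4000/well the day before and loaded with blue membrane-potential dye in HBSS/20 mM HEPES pH 7.4 at 37 °C for 20 min. […] Fluorescence (ex 530, em 550–580) was recorded every 3 s for 120 s on a FlexStation.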

For the next experiment, the system named is HEK293. Briefly: Selectivity ratio for rat alpha3beta4 nAChR transfected in HEK293 cells to rat alpha4beta2 nAChR transfected in HEK293 cells. The experiment is classed as cell-based.
The species named for a further experiment is Rattus norvegicus. Briefly: Selectivity ratio of Ki for rat alpha3beta4 nAChR to Ki for rat alpha4beta2 nAChR. An outline of the steps: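 Selectivity was calculated from [3H]epibatidine-binding Ki values as (Ki α3β4 − Ki α4β2)/Ki α4β2.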
Experiment [2] concerns the target T2, Neuronal acetylcholine receptor; alpha4/beta2 (Rattus norvegicus, UniProt P09483+P12390). Kind of experiment: Displacement of [3H]epibatidine from rat alpha4beta2 nAChR transfected in HEK293 cells after 2 hrs by beta-plate counting analysis. The experiment is classed as cell-based. Summed up:
(§2)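 Cell lines KXα3β4R2 and KXα4β2R2 (rat receptors) were used. Membranes were prepared by homogenizing cells in 50 mM Tris pH 7.4 and centrifuging twice at 20000g. They were incubated 2 h at room temperature with 0.3 nM [3H]epibatidine plus test sample, then filtered on PEI-soaked glass fiber and counted. Nonspecific binding was defined by 1 µM AT-1001 or 0.1 µM epibatidine. Ki was obtained by Cheng–Prusoff; runs were in triplicate, at least twice.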
In general terms: In a radioligand displacement assay an active substance lowers the binding of a labelled ligand.

The target in experiment [3] is T1, Neuronal acetylcholine receptor; alpha4/beta2 (Rattus norvegicus). Kind of experiment: Agonist activity at rat alpha4beta2 nAChR transfected in HEK293 cells assessed as change in membrane potential measured every 3 secs for 120 secs by fluorescence assay. Format: cell-based. An outline of the steps: (§3)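 Membrane potential read with blue potentiometric dye on a FlexStation. Transfected HEK cells were seeded at 4000/well one day ahead, washed, then loaded with dye in HBSS containing 20 mM HEPES, pH 7.4, for 30 min at 37 °C. Compound was then dispensed automatically and fluorescence (ex 530, em 550–580) recorded every 3 s for 120 s.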

For experiment [4], the target named is T3, Neuronal acetylcholine receptor; alpha3/beta4 (Rattus norvegicus) (UniProt P04757+P12392). Kind of experiment: Antagonist activity at rat alpha3beta4 nAChR transfected in HEK293 cells assessed as inhibition of nicotine-induced membrane potential stimulation at 10 uM after 10 mins by fluorescence assay. The experiment is classed as cell-based. Summed up:
as §1

Experiment [5] concerns the target T1, Neuronal acetylcholine receptor; alpha4/beta2 (Rattus norvegicus). Kind of experiment: Inverse agonist activity at nicotine-induced rat alpha4beta2 nAChR activation transfected in HEK293 cells. Format: cell-based.
In experiment [6] the target is T2, Neuronal acetylcholine receptor; alpha4/beta2. Kind of experiment: Antagonist activity at rat alpha4beta2 nAChR transfected in HEK293 cells after 10 mins by fluorescence assay in presence of nicotine. The experiment is classed as cell-based. Summed up:
as §1

Experiment [7] deals with Nicotinic acetylcholine receptor alpha3/beta4/alpha5 (Homo sapiens, UniProt P30532+P30926+P32297). Briefly: Binding affinity to alpha3beta4alpha5 nAChR (unknown origin). The experiment is classed as protein-complex assay.
For experiment [8], the target named is T3, Neuronal acetylcholine receptor; alpha3/beta4 (Rattus norvegicus). Briefly: Agonist activity at rat alpha3beta4 nAChR transfected in HEK293 cells assessed as change in membrane potential measured every 3 secs for 120 secs by fluorescence assay. Format: cell-based. An outline of the steps: as §3
Experiment [9] concerns the target T1, Neuronal acetylcholine receptor; alpha4/beta2 (Rattus norvegicus). Kind of experiment: Noncompetitive inhibition of nicotine-induced rat alpha4beta2 nAChR transfected in HEK293 cells assessed as stimulation of membrane potential at 3 uM after 10 mins by fluorescence assay. Format: cell-based. More on the design: scale not given: the % may be the effect or the level left. An outline of the steps: as §1

The target is the same in experiment [10]. Kind of experiment: Noncompetitive inhibition of nicotine-induced rat alpha4beta2 nAChR transfected in HEK293 cells assessed as stimulation of membrane potential at 1 uM after 10 mins by fluorescence assay. The experiment is classed as cell-based. More on the design: scale not given: the % may be the effect or the level left. Summed up:
as §1

For experiment [11] the target is unchanged. Kind of experiment: Noncompetitive inhibition of nicotine-induced rat alpha4beta2 nAChR transfected in HEK293 cells assessed as stimulation of membrane potential at 0.3 uM after 10 mins by fluorescence assay. Format: cell-based. On the set-up: scale not given: the % may be the effect or the level left. Summed up: as §1
Experiment [12] deals with Neuronal acetylcholine receptor; alpha3/beta4 (Rattus norvegicus, UniProt P04757+P12392). Kind of experiment: Displacement of [3H]epibatidine from rat alpha3beta4 nAChR transfected in HEK293 cells after 2 hrs by beta-plate counting analysis. The experiment is classed as cell-based. An outline of the steps:
as §2

Active and inactive are the calls of the source. No cut-off for these calls is given here.

T2 sequence (P09483 whole entry): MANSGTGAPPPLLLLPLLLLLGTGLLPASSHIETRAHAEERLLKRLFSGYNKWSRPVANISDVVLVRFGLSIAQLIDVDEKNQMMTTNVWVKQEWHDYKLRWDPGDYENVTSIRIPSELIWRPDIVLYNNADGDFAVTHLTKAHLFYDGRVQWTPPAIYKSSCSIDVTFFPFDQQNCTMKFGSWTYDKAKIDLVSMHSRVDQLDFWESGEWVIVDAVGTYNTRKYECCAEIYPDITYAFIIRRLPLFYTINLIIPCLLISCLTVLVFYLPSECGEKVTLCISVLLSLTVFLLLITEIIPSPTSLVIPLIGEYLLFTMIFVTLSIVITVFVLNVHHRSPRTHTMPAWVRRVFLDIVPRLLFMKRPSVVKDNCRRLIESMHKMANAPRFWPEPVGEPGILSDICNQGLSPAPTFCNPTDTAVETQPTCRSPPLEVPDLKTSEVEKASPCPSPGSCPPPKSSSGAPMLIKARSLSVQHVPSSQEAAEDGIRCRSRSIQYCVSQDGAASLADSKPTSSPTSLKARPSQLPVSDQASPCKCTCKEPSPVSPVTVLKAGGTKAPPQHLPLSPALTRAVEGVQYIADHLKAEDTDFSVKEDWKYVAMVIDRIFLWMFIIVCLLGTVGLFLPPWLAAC
T2 sequence (P12390 whole entry): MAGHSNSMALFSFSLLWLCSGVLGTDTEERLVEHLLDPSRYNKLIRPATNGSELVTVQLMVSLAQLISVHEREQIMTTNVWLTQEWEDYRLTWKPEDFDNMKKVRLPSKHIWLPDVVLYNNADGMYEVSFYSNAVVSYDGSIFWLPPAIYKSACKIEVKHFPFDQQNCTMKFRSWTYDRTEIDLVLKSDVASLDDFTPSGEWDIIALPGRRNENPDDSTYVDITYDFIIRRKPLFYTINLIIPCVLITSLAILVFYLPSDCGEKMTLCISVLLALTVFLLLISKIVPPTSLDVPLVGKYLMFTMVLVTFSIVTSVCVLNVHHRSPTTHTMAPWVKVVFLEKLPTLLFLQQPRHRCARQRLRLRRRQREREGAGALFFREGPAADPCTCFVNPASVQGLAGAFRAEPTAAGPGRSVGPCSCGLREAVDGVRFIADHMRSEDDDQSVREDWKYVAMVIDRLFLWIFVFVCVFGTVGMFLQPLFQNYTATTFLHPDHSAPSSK
Nicotinic acetylcholine receptor alpha3/beta4/alpha5, sequence (P30926 whole entry): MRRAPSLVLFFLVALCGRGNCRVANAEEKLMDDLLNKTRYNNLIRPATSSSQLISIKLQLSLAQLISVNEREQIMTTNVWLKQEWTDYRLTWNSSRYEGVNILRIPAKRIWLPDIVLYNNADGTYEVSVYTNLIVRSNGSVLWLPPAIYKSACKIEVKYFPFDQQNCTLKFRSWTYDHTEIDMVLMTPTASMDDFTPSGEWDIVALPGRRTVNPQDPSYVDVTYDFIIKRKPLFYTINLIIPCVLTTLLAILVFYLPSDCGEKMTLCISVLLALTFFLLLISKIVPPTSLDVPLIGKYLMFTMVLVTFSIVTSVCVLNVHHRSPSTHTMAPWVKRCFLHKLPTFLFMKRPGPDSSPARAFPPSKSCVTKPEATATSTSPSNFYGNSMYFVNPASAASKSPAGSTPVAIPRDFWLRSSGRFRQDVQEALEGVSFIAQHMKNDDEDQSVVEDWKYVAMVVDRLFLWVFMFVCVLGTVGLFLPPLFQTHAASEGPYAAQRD
Nicotinic acetylcholine receptor alpha3/beta4/alpha5, sequence (P32297 whole entry): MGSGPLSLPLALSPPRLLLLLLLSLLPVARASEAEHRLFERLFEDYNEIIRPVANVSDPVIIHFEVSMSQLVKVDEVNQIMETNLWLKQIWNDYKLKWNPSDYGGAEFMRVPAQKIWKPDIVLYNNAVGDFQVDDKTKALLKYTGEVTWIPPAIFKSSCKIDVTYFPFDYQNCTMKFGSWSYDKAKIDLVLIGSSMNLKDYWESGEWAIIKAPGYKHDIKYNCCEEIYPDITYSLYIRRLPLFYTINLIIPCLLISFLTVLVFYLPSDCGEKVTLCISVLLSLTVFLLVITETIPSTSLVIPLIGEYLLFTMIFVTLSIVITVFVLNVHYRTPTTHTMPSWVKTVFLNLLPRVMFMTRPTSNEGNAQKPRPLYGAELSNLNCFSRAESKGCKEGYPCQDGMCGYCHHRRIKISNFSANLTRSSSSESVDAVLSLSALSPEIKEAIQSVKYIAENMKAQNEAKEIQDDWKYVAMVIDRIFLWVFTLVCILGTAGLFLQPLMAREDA
Nicotinic acetylcholine receptor alpha3/beta4/alpha5, sequence (P30532 whole entry): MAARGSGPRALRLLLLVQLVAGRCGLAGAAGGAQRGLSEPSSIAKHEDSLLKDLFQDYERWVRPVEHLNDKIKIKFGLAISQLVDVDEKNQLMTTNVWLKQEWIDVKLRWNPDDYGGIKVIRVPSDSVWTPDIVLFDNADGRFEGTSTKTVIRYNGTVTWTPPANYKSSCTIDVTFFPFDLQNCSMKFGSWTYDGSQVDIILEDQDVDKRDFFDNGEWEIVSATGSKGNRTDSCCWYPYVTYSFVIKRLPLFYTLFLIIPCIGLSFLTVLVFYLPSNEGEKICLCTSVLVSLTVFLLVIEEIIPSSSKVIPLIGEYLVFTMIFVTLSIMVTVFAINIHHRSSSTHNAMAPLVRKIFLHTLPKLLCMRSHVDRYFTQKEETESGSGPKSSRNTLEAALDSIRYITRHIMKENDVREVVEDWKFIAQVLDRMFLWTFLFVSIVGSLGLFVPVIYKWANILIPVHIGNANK
Neuronal acetylcholine receptor; alpha3/beta4, sequence (P04757 whole entry): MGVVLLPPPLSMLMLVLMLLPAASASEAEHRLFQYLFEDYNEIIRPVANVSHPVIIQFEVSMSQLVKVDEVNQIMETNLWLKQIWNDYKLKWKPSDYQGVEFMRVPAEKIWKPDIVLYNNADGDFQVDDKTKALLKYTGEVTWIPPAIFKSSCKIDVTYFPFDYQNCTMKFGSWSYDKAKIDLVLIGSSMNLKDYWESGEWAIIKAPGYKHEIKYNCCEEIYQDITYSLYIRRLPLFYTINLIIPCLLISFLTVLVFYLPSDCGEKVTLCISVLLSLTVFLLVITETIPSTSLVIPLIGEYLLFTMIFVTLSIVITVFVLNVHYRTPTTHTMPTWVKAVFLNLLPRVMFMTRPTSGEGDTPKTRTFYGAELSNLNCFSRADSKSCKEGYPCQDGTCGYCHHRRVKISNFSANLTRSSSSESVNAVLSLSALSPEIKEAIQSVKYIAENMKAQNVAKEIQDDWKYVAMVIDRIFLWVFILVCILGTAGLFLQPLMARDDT
Neuronal acetylcholine receptor; alpha3/beta4, sequence (P12392 whole entry): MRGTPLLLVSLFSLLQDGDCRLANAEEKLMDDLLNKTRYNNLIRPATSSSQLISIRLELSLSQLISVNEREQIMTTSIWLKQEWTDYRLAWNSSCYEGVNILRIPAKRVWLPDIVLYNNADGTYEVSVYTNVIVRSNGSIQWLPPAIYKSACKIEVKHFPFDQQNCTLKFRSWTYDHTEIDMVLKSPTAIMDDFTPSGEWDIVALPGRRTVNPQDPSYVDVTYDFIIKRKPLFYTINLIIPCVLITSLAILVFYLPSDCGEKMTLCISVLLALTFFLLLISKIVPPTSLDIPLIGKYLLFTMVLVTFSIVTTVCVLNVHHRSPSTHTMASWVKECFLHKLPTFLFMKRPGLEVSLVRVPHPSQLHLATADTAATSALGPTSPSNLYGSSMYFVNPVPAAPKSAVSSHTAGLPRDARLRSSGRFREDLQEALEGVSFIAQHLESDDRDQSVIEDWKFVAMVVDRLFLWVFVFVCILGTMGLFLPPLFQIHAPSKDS

On to `CC(C)(C)C1CCC(CN2C(=N)N(CCCC[C@H]3CNC(=N)N3CCc3cccnc3)C[C@H]2Cc2ccccc2)CC1` (some centres undefined), for which the values for the inhibition result in experiment [1] and in experiment [4] were “Dose-dependent effect” and 50%, respectively. For the same compound, the Selectivity ratio in the experiment with HEK293 was 20. Also, in the experiment listed under Rattus norvegicus, the Ratio Ki was 478. In addition, the Ki (in general, the dissociation constant of the complex between target and ligand, obtained from inhibition or displacement) was 0.118 µM in experiment [2], 9.06 µM in experiment [7] and 56.5 µM in experiment [12]. For the same compound, the outcome in experiment [3] and in experiment [8] was inactive. In addition, in [5], the outcome was Active. Besides, the IC50 – broadly, the midpoint of a concentration-inhibition curve – in experiment [6] was determined as 0.514 µM. In addition, the Activity in [9] was 0%; in experiment [10] it was 38%; in experiment [11], 83%.

The record behind these values is ChEMBL document CHEMBL3108759, “Scaffold ranking and positional scanning utilized in the discovery of nAChR-selective compounds suitable for optimization studies” (J Med Chem, 2013).
